Cytotoxicity data for 95 compounds are collected here from ChEMBL document CHEMBL4513216, “Probing the Open Global Health Chemical Diversity Library for Multistage-Active Starting Points for Next-Generation Antimalarials” (ACS Infect Dis, 2020).

Each structure is given as a SMILES string.

The data set is described as follows: Toxicity liver stage against HepG2, at 10uM. In kind it is cell-based. More on the design: test concentration 10 uM, cell line HepG2-A16-CD81EGFP. The note with it: human, HepG2-A16-CD81EGFP cells; read-out: INHIBITION
Summed up: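 Uninfected HepG2-A16-CD81EGFP cells, 3 × 10^3 per well, 1536-well, plated on prespotted compound at 10 μM final, parasite-free screening media added to match infected plates; puromycin 10 μM positive, DMSO 0.5% negative; run in parallel with 48 h PbLuc assay at 37 °C, 5% CO2; viability by CellTiter-Glo luminescence, normalized to controls.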
In the case of `CCC1=N[C@@]2(CC[C@@H]3CN(C(=O)NCc4ccccc4)C[C@@H]32)C(=O)N1C`, the cytotoxicity at 10 µM is 1.05%. Take `O=c1n(Cc2ncccn2)nc(C2CCNCC2)n1-c1ccccc1`: the cytotoxicity at 10 µM is -9.62%.

In the case of `CN1CCC/C1=N\S(=O)(=O)c1ccc(NC(=O)c2ccc(Cl)cc2)cc1`, the cytotoxicity at 10 µM was -0.383%.

Regarding `O=C(CCCn1cncn1)N1CCC2(CCCN(C3CCCC3)C2=O)C1` (stereo not given), the cytotoxicity at 10 µM was -1.8%. As for `Cn1cc2c(n1)C(CNCc1ccco1)OCC2` (stereo not given), the cytotoxicity at 10 µM is -1.54%. The figure for `Cc1cc(NC(=O)CN2CCc3cncnc3C2)on1` is -17.6%; for `Cc1cc2ccccc2n1CCC(=O)NCCN(C)S(C)(=O)=O` it is 5.56%; for `CC(C)C(NC(=O)N1CCN(c2ccc(Cl)cc2)CC1)C(=O)NC1CC1` (stereo not given) it is 23.6%. Take `COc1ccc(CNCc2c(C(C)C)nn(C)c2OC)cn1`: the cytotoxicity at 10 µM is -10.9%. The figure for `CNS(=O)(=O)CCNC(=O)[C@@]12CNC[C@@H]1CN(C1CCCC1)C2` is 1.3%. Next, `COc1ccc(CN2CCCn3nnc(COCC4CC4)c3C2)cc1`: -110%; `O=C(CCS(=O)(=O)c1ccccc1)NC1CCOC2(CCOCC2)C1` (stereo not given): 7.56%. Consider `CC(C)CN1CCN(C)C(CCO)C1` (stereo not given), for which the cytotoxicity at 10 µM was determined as 1.84%. On to `CC(C)N1[C@H](CN(C)C)C[C@@H]2CN(c3ncc(F)cn3)CC[C@@H]21`, for which the cytotoxicity at 10 µM was determined as 11.7%. The figure for `CNc1cc(C(=O)N2CCCCC2CCn2ccnc2C)ccn1` (stereo not given) is 1.85%; for `COc1ccc(-c2n[nH]cc2CN(C)Cc2nccn2C)c(F)c1` it is -2.77%.

Take `O=C(CN1CCN(c2ncccn2)[C@@H]2CS(=O)(=O)C[C@@H]21)N1CCCCC1`: the cytotoxicity at 10 µM was -6.82%.

`CN(C)c1cc(C2CCCN2Cc2ccccc2OCC(=O)O)ccn1` (stereo not given): the cytotoxicity at 10 µM was -3.8%. Next, `Cc1ncsc1C(=O)NCCNC(=O)c1cccs1`: -8.83%; `CC(C)c1nnc2n1CCN(C(=O)COc1ccc(C(N)=O)cc1)C2`: 0.0102%; `CCN1CC(CN(C)Cc2nc(-c3cccc(Cl)c3)oc2C)CC1=O` (stereo not given): 6.9%. Take `CC(C)N1CCCc2sc(C(=O)NC3CC3)nc21`: the cytotoxicity at 10 µM is -143%.

Consider `CN(C)C(=O)CCCn1ccc(NCc2ccc(C#N)cc2)n1`, for which the cytotoxicity at 10 µM was 1.92%.

In the case of `Cc1ccc(CN2CCCC23CCN(S(=O)(=O)c2ccccc2)C3)o1` (stereo not given), the cytotoxicity at 10 µM is 0.642%. Next, `NC(=O)C1CCN(C(=O)CCn2ccc3ccc(F)cc32)CC1`: -6.83%; `CC(CCc1ccccc1)N1CCC(C(=O)Nc2ccccn2)CC1` (stereo not given): 13.5%; `CCOC(=O)C1CCN(C(=O)CN2CCCC2c2ccsc2)CC1` (stereo not given): -5.42%. Consider `FC(F)(F)C1CN(Cc2cccc(-c3ccccn3)c2)CCO1` (stereo not given), for which the cytotoxicity at 10 µM was -7.73%.

Regarding `CC1=N[C@@]2(CC[C@@H]3CN(C(=O)NCc4cccc(F)c4)C[C@@H]32)C(=O)N1`, the cytotoxicity at 10 µM is -73.4%.

For the compound `CCOc1cccc2c1OCC(=O)N(c1ccc3c(c1)OCO3)C2`, the cytotoxicity at 10 µM stood at 17.1%. Next, `Cn1nc(CN2CCCC2)c2c1CN(C(=O)c1ccc[nH]1)CC2`: 6.86%; `c1cnn(-c2ccc(CN3CCCC(Cn4cncn4)C3)cc2)c1` (stereo not given): -2.63%.

Turning to `Cc1nnc(NC(=O)N2CCCCC2CCO)s1` (stereo not given), the cytotoxicity at 10 µM was -43.2%. For the compound `CCOCc1nc2c(c(N(C)Cc3nonc3C)n1)CCNCC2`, the cytotoxicity at 10 µM is 6.7%. The figure for `O=C(NC1CC1)C1CCc2nnc(-c3cccnc3)n21` (stereo not given) is 8.96%. Next, `Cc1csc([C@H]2C[C@@H]3CCN(Cc4cc(C)on4)C[C@H]3O2)n1`: -99.4%; `Cc1ccc(-c2noc(Cn3nc(C(N)=O)ccc3=O)n2)cc1`: -1.6%. As for `O=C(Nc1ccc(N2CCCCC2)cn1)C1CCCN1C(=O)C1CC1` (stereo not given), the cytotoxicity at 10 µM was -6.35%. As to `CCC(CC)CN1CCC(n2cc(C3CCCC3)nn2)CC1`, the cytotoxicity at 10 µM stood at 3.92%. The figure for `CN(Cc1ccc2c(c1)OCO2)Cc1cscn1` is -11.1%; for `Cc1noc(C2(C)CCCN(C(=O)c3cnn(C)c3)C2)n1` (stereo not given) it is -17.3%; for `CC(=O)N1CCCC(C(=O)NCCc2nc(Cc3ccccc3)no2)C1` (stereo not given) it is 3.81%. In the case of `CC(NC(=O)Nc1nccs1)C(=O)NC1CCCC1` (stereo not given), the cytotoxicity at 10 µM was determined as 1.87%. The figure for `Cc1cc(-c2cnc(NC3CCCCC3)nc2-c2ccco2)on1` is -16.4%; for `COc1c(C2CCCN2C(=O)c2cccc(C(N)=O)c2)c(C)nn1C` (stereo not given) it is 0.192%; for `CCCN1CCC(CC(=O)N(C)C(C)c2cncs2)CC1` (stereo not given) it is 2.62%.

`Cn1cc(C(=O)Nc2ccc3c(c2)CN(C(=O)C2CC2)CC3)nn1`: the cytotoxicity at 10 µM was found to be 4.59%. Turning to `CCCN1CCC2(Cc3ccccc3NC2=O)C1` (stereo not given), the cytotoxicity at 10 µM came out at 14.5%.

On to `Cc1cnc(NC(=O)C(C)n2ccc(C(F)(F)F)n2)s1` (stereo not given), for which the cytotoxicity at 10 µM stood at 1.75%. Next, `COc1cccc2c1OCC(C(=O)N1Cc3ccccc3C1)C2` (stereo not given): 3.16%; `Nc1cccnc1N1CCC(c2ccccc2)CC1`: -5.2%. With `c1ccc(CN2CCCn3nnc(CNc4ncccn4)c3C2)nc1`, the cytotoxicity at 10 µM is -3.29%. As for `O=C1CC2(CCN(Cc3ccncc3)C2)CN1c1cccc(F)c1` (stereo not given), the cytotoxicity at 10 µM is -152%.

`CN(C)C(=O)CN1CC=C(c2cnn(Cc3ccccc3)c2)CC1`: the cytotoxicity at 10 µM was -6.12%. The figure for `O=C1CC(c2ccccc2)C2(CCN(C(=O)c3cnccn3)CC2)N1` (stereo not given) is -75.1%; for `COC(=O)C1CN(Cc2nc(-c3ccccc3)cs2)C[C@@H](C)O1` (stereo not given in full) it is -0.227%.

For `CN(C)c1ccc(C(=O)N2CCCC2c2cnn(C)c2)cn1` (stereo not given), the cytotoxicity at 10 µM was -1.83%. On to `Cc1cnn(CC2CCCN2CC(=O)Nc2nc(C)cs2)c1` (stereo not given), for which the cytotoxicity at 10 µM was -6.26%. For `O=C(COc1ccc(Cl)cc1)N1CCN(c2cnccn2)CC1`, the cytotoxicity at 10 µM was -20.4%. The figure for `CC(C)c1nccn1C(C)C(=O)N1CCN(c2cnccn2)CC1` (stereo not given) is -12.5%; for `O=C(c1cccc(OC2CCCC2)c1)N1CCCC(n2cncn2)C1` (stereo not given) it is -10.3%; for `CC(C)c1nc(C(=O)N2CCOCC2CC(=O)c2ccco2)cs1` (stereo not given) it is -7.58%. Regarding `COc1ccc(Oc2ccc(CNC(=O)C3CCS(=O)(=O)C3)cn2)cc1` (stereo not given), the cytotoxicity at 10 µM was -2.22%. The figure for `Cc1cc(C)nc(N2CCCC(C(=O)Nc3n[nH]c(C(C)C)n3)C2)n1` (stereo not given) is 8.04%. Consider `Cc1cccc(C(=O)N2CCN(c3ccccc3F)CC2)n1`, for which the cytotoxicity at 10 µM turned out to be 1.83%. With `CNC(=O)c1cn[nH]c1C1CCN(Cc2cccc(C)c2OC)C1` (stereo not given), the cytotoxicity at 10 µM is -23.6%. Consider `O=C(NCc1csc2ccc(Cl)cc12)c1cc2n(n1)CCNC2`, for which the cytotoxicity at 10 µM is -0.699%.

For `CC(=O)N1CCC(NC2(Cc3cc(C(C)(C)O)on3)COC2)CC1`, the cytotoxicity at 10 µM is -1.09%.

Consider `Cc1nc(-c2cnn(C)c2)nc2c1CN(C(=O)c1cccnc1)CC2`, for which the cytotoxicity at 10 µM amounted to 2.68%. With `Cc1cnc(C2CCCN(C(=O)c3c[nH]c(=O)[nH]c3=O)C2)s1` (stereo not given), the cytotoxicity at 10 µM is -1.58%.

As for `O=C(c1ccc2nccn2c1)N1CCCC1c1noc(C2CC2)n1` (stereo not given), the cytotoxicity at 10 µM was -4.68%. The figure for `CN(Cc1cnn(-c2ccccc2)n1)CC1CCCN1c1cccnn1` (stereo not given) is -6.56%. Next, `CCCN1CCC(Cc2noc(-c3cc4cccnc4nc3C)n2)CC1`: -0.749%. Next, `Cc1ocnc1C(=O)Nc1ccc(-c2nnc(N(C)C)o2)cc1`: 5.49%; `CC(C)c1ccc(CNC(c2ccc(F)cn2)C(C)C)cc1` (stereo not given): -4.45%; `O=C(Nc1ccc(F)cc1)N1C[C@@H]2CC[C@H]1CN(Cc1cccnc1)C2`: -13.4%. With `Cc1ccc(N2CCN(C(=O)CCc3ccc(O)cc3)CC2=O)cc1`, the cytotoxicity at 10 µM is -2.36%. Next, `Cc1cncc(C2CCCN(C(=O)c3cccn3C)C2)n1` (stereo not given): 2.14%; `O=C(O)C1(Cc2cccc(-c3ccc(F)c(F)c3)c2)CCOCC1`: -2.5%; `Cc1cc(CN2CC[C@H]3OCC[C@@]3(C(=O)NC(C)C)C2)no1`: 5.86%. With `COc1ccc(C2=C(C)C(N3CCc4ccccc4C3)=NS2(=O)=O)cc1`, the cytotoxicity at 10 µM is -6.34%. The figure for `CCOC(=O)[C@H]1[C@@H](O)C(=O)N(C)C12CCN(C(=O)CC(C)C)CC2` is -5.12%; for `N#CC1(C(=O)N2CCOC(c3ccc(F)cc3)C2)CCCCC1` (stereo not given) it is 3.85%.

As to `NC(=O)c1ccc(CN2CCCC(O)C2)cc1` (stereo not given), the cytotoxicity at 10 µM is 0.459%. Regarding `CCC(=O)N1CCCC(c2nc(-c3cccnn3)no2)C1` (stereo not given), the cytotoxicity at 10 µM was -6.45%. The figure for `Cc1ncsc1CN1Cc2cnn(C)c2C(COCC2CC2)C1` (stereo not given) is 3.04%; for `COc1ccc(OC)c(C(=O)N2C[C@@H]3CC[C@H]2CN(C)C3)c1` it is 4.61%. Next, `Cc1ccccc1S(=O)(=O)N[C@@H]1CC[C@@H](N2CCNC(=O)C2)[C@@H]1O`: 4.29%. Next, `CC(NC(=O)N1CCC1)c1ccc(S(C)(=O)=O)cc1` (stereo not given): -4.22%.

Regarding `O=C(NC1CC1)C1CCCN1c1ncnc2ccsc12` (stereo not given), the cytotoxicity at 10 µM was -5.2%. Next, `Cc1csc(CN2CCC3(CC2)COC(COCC2CC2)C3)n1` (stereo not given): -108%.

`CC(C)(C)c1cc(=O)[nH]c(C2(N)CCCCC2)n1`: the cytotoxicity at 10 µM was 16.5%. As for `Cc1noc(NCc2cn(C)nc2-c2ccncc2)n1`, the cytotoxicity at 10 µM was -3.48%. Regarding `COc1ccccc1N1CCN(C(=O)CCn2ccc(C)n2)CC1(C)C`, the cytotoxicity at 10 µM is -8.64%. Next, `CC(=O)N1CCC(c2n[nH]cc2-c2ccnc(N)c2)C1` (stereo not given): 0.355%.
